Assay results published in ChEMBL document CHEMBL1157555, “Synthesis and pharmacological evaluation of novel 1,3,8- and 1,3,7,8-substituted xanthines as adenosine receptor antagonists” (Bioorg Med Chem, 2010).

Experiments:
Homo sapiens [1] = organism: Homo sapiens; experiment: Selectivity ratio of Ki for human adenosine A1 receptor to Ki for human adenosine A2B receptor
In short: (§1)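 Ratios of Ki values at each human subtype to Ki at human A2B (HEK-293 membranes, [3H]DPCPX). Each Ki was derived by Cheng–Prusoff from IC50 of radioligand competition binding in membranes of transfected cells. Results are the mean of 3 experiments, each in duplicate.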

Adenosine receptor A1 = molecular target: T1, Adenosine receptor A1 (Homo sapiens, UniProt P30542); experiment: Displacement of [3H]DPCPX from human recombinant adenosine A1 receptor expressed in CHO cells by microplate beta scintillation counter; assay type: cell-based
T1 sequence (P30542 whole entry): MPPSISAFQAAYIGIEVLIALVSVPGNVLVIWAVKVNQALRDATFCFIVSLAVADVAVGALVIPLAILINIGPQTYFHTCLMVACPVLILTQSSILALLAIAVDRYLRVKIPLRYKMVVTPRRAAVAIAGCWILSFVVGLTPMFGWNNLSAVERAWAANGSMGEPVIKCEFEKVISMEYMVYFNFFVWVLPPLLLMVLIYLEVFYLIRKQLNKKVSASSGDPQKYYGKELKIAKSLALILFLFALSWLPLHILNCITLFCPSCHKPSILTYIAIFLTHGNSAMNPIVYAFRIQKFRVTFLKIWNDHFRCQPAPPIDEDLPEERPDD
In short: (§2)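 Membranes from CHO cells expressing human A1 were labelled with 2 nM [3H]DPCPX. Non-specific binding was defined with (R)-PIA. Incubation ran 60 min at 25 °C, then samples were filtered and counted by beta scintillation. IC50 came from non-linear regression, and Ki from Cheng–Prusoff. Weak or poorly soluble compounds were reported as % inhibition of specific binding at a single concentration. Mean of 3 experiments, each in duplicate.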

Homo sapiens [2] = organism: Homo sapiens; experiment: Selectivity ratio of Ki for human adenosine A3 receptor to Ki for human adenosine A2B receptor; in short: as §1
Adenosine receptor A2b = molecular target: T2, Adenosine receptor A2b (Homo sapiens, UniProt P29275); experiment: Displacement of [3H]DPCPX from human recombinant adenosine A2B receptor expressed in HEK293 cells by microplate beta scintillation counter; assay type: cell-based
T2 sequence (P29275 whole entry): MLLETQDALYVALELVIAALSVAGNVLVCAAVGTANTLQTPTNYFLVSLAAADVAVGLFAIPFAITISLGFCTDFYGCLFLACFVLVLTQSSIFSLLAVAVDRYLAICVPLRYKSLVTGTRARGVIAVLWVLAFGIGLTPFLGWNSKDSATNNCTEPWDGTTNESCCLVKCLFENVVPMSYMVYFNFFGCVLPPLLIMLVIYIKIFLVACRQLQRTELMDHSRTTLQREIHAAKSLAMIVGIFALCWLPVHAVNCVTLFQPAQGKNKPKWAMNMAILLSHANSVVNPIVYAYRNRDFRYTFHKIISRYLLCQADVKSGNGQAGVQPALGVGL
In short: (§3)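 Membranes from HEK-293 cells expressing human A2B were labelled with 35 nM [3H]DPCPX. Incubation ran 30 min at 25 °C, followed by filtration and beta scintillation counting. IC50 was fitted by non-linear regression and converted to Ki by Cheng–Prusoff. Weak or poorly soluble compounds were given as % inhibition of specific binding at a single concentration. n = 3, each in duplicate.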

Adenosine receptor A2a [3] = molecular target: T3, Adenosine receptor A2a (Homo sapiens, UniProt P29274); experiment: Displacement of [3H]ZM241385 from human recombinant adenosine A2A receptor expressed in human HeLa cells at 1 uM by microplate beta scintillation counter; assay type: cell-based
In short: (§4)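 Competition used HeLa cell membranes expressing human A2A with [3H]ZM241385. Non-specific binding was set with NECA. Incubation was 30 min at 25 °C, then filtration and beta scintillation counting. IC50 from non-linear regression was converted to Ki (Cheng–Prusoff). Weak or poorly soluble compounds were reported as % inhibition of specific binding at a single concentration. Three experiments, each in duplicate.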

Adenosine receptor A3 = molecular target: T4, Adenosine receptor A3 (Homo sapiens, UniProt P0DMS8); experiment: Displacement of [3H]NECA from human recombinant adenosine A3 receptor expressed in human HeLa cells by microplate beta scintillation counter; assay type: cell-based
T4 sequence (P0DMS8 whole entry): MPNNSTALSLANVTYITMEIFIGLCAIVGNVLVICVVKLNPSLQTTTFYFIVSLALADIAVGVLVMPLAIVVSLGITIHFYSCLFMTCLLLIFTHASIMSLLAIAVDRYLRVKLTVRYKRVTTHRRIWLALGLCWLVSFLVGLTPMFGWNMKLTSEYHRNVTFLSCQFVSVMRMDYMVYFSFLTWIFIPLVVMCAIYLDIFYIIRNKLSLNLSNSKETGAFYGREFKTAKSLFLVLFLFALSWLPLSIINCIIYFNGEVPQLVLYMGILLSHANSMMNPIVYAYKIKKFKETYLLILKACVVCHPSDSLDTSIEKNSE
In short: (§5)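 HeLa-A3 cell membranes were labelled with 30 nM [3H]NECA. Non-specific binding was defined with (R)-PIA. After 180 min at 25 °C, samples were filtered and counted by beta scintillation. Ki was calculated by Cheng–Prusoff from IC50 obtained by non-linear regression. Weak or poorly soluble compounds were reported as % inhibition of specific binding at a single concentration. Mean of 3 experiments in duplicate.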

Adenosine receptor A2a [4] = molecular target: T3, Adenosine receptor A2a; experiment: Displacement of [3H]ZM241385 from human recombinant adenosine A2A receptor expressed in human HeLa cells by microplate beta scintillation counter; assay type: cell-based; in short: as §4
Homo sapiens [5] = organism: Homo sapiens; experiment: Selectivity ratio of Ki for human adenosine A2A receptor to Ki for human adenosine A2B receptor; in short: as §1
[6] = molecular target: T5, Adenosine receptor A3 (Homo sapiens) (UniProt P0DMS8); experiment: Displacement of [3H]NECA from human recombinant adenosine A3 receptor expressed in human HeLa cells at 1 uM by microplate beta scintillation counter; assay type: cell-based; in short: as §5
T5 sequence (whole entry): T4 sequence (P0DMS8 whole entry)

[7] = molecular target: T6, Adenosine receptor A1 (Homo sapiens) (UniProt P30542); experiment: Displacement of [3H]DPCPX from human recombinant adenosine A1 receptor expressed in CHO cells at 1 uM by microplate beta scintillation counter; assay type: cell-based; in short: as §2
T6 sequence (whole entry): T1 sequence (P30542 whole entry)

[8] = molecular target: T7, Adenosine receptor A2b (Homo sapiens) (UniProt P29275); experiment: Displacement of [3H]DPCPX from human recombinant adenosine A2B receptor expressed in HEK293 cells at 1 uM by microplate beta scintillation counter; assay type: cell-based; in short: as §3
T7 sequence (whole entry): T2 sequence (P29275 whole entry)

T3 sequence (P29274 whole entry): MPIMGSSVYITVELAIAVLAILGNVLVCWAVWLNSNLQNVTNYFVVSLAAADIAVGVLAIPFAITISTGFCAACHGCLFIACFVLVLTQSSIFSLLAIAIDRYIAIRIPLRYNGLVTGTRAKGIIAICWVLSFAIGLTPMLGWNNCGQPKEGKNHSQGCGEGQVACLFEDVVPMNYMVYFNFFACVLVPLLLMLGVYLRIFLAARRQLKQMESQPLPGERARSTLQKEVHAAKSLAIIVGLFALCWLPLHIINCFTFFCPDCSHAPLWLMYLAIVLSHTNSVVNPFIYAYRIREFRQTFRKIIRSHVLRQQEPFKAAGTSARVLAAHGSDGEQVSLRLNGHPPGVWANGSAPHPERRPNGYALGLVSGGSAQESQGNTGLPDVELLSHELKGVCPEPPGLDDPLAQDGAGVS

Compound | Ratio Ki (Homo sapiens [1]) | Ki (Adenosine receptor A1) [nM] | Ratio Ki (Homo sapiens [2]) | Ki (Adenosine receptor A2b) [nM] | Activity (Adenosine receptor A2a [3]) [%] | Ki (Adenosine receptor A3) [nM] | Ki (Adenosine receptor A2a [4]) [nM] | Ratio Ki (Homo sapiens [5]) | Activity [6] [%] | Activity [7] [%] | Activity [8] [%]
CCCn1c(=O)c2[nH]c(-c3ccccc3)nc2n(CC[S+]([O-])CC)c1=O (centres undefined) |  | 195 | 0.4 | 589 | 9 | 245 |  |  |  |  | 
CCn1c(=O)c2c(nc(Cc3ccco3)n2C)n(Cc2ccccc2)c1=O |  |  |  | 282 |  |  | 1740 | 6.2 | 14 | 29 | 
CCn1c(=O)c2[nH]c(Cc3ccco3)nc2n(Cc2cccs2)c1=O |  | 407 |  |  | 19 |  |  |  | 42 |  | 30
CCCn1c(=O)c2c(nc(-c3ccccc3)n2C)n(CC2CCCO2)c1=O (centres undefined) |  |  |  |  | 25 | 631 |  |  |  | 38 | 41
CCn1c(=O)c2c(nc(Cc3cccs3)n2C)n(Cc2ccccc2)c1=O | 1.1 | 389 |  | 372 |  |  | 759 | 2.1 | 6 |  | 
CCCn1c(=O)c2[nH]c(-c3ccccc3)nc2n(CC2CCCO2)c1=O (centres undefined) |  | 224 |  |  | 37 | 135 |  |  |  |  | 64
CCn1c(=O)c2[nH]c(Cc3cccs3)nc2n(Cc2cccs2)c1=O | 4.9 | 676 | 5.9 | 138 |  | 813 | 3980 | 28.9 |  |  | 
Cn1c(=O)c2[nH]c(-c3cccs3)nc2n(CC2CCCCC2)c1=O |  | 219 |  |  | 29 |  |  |  | 41 |  | 34

Further molecules by falling Ki (Adenosine receptor A1), results first:

Ratio Ki (Homo sapiens [1]) | Ki (Adenosine receptor A1) [nM] | Ratio Ki (Homo sapiens [2]) | Ki (Adenosine receptor A2b) [nM] | Activity (Adenosine receptor A2a [3]) [%] | Ki (Adenosine receptor A3) [nM] | Ki (Adenosine receptor A2a [4]) [nM] | Ratio Ki (Homo sapiens [5]) | Activity [6] [%] | Activity [7] [%] | Activity [8] [%] | Compound
0.3 | 148 | 0.9 | 479 | 12 | 407 |  |  |  |  |  | CCSCCn1c(=O)n(CC)c(=O)c2[nH]c(-c3ccccc3)nc21
0.9 | 120 |  | 135 |  |  | 178 | 1.3 | 20 |  |  | CCn1c(=O)c2c(nc(Cc3c(F)cccc3F)n2C)n(Cc2cccs2)c1=O
3.7 | 100 |  | 26.9 |  |  | 219 | 8.1 | 22 |  |  | CCn1c(=O)c2c(nc(Cc3ccco3)n2C)n(Cc2cccs2)c1=O
2.7 | 95.5 |  | 35.5 |  |  | 123 | 3.5 | 1 |  |  | CCn1c(=O)c2c(nc(Cc3cccs3)n2C)n(Cc2cccs2)c1=O
 | 93.3 |  |  | 3 | 93.3 |  |  |  |  | 39 | CCCn1c(=O)c2[nH]c(-c3ccccc3)nc2n(CCS(=O)(=O)CC)c1=O
0.5 | 93.3 | 0.6 | 191 |  | 117 | 1450 | 7.6 |  |  |  | CCCn1c(=O)c2[nH]c(-c3ccccc3)nc2n(CCSCC)c1=O
